The text below walks through data of ChEMBL document CHEMBL2203220, “Linear and cyclic dipeptides with antimalarial activity” (Bioorg Med Chem Lett, 2012).

In assay [1] the test system is Plasmodium berghei. Briefly: Antimalarial activity against schizonts of chloroquine-sensitive Plasmodium berghei ANKA 2.34 after 16 hrs. The class given is functional, organism-based. The conditions noted are these: ANKA 2.34, 16 h. The procedure, abridged: (§1)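 P. berghei cultures were exposed to peptides in PBS with 0.1% DMSO and 5% ethanol for 16 h at 37 °C, with chloroquine as positive control. Smears were made from 0.5 mL culture samples and schizonts counted per 2000 erythrocytes. Four concentrations were each run in duplicate and averaged. IC50 is the concentration giving 50% fewer schizonts than drug-free controls, extrapolated from the concentration–response curve.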

In assay [2] the test system is Plasmodium berghei. The experiment in a line: Antimalarial activity against schizonts of chloroquine-sensitive Plasmodium berghei ANKA 2.34 assessed as chemosuppression of schizont numbers at 200 uM after 16 hrs relative to control. The class given is functional. The procedure, abridged:
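Peptides in PBS with 0.1% DMSO and 5% ethanol were incubated with P. berghei cultures for 16 h at 37 °C, with chloroquine as positive control. Schizonts per 2000 erythrocytes were counted on smears from 0.5 mL culture samples, in duplicate and averaged. Reduction in schizont number is expressed against drug-free control cultures.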

In assay [3] the test system is Plasmodium berghei. The experiment in a line: Antimalarial activity against Plasmodium berghei. It counts as functional, organism-based. The procedure, abridged:
as §1

Structures are written as SMILES. pIC50: −log10 of the molar value. Where a SMILES comes first, the peptide text is derived from it. [ ]: non-standard residue; d: D form. The star is where a group is joined. ξ: configuration not given here. Boc = CC(C)(C)OC(=O)*; ξOrn = NCCCC(N)C(=O)O; OtBu = CC(C)(C)O*; Sar = CNCC(=O)O

Usually pIC50 stands for −log10 of the IC50, conventionally taken in molar units. Low values mean a large IC50, high ones a small IC50. Take `O=C1N[C@@H](Cc2ccccc2)C(=O)N[C@H]1Cc1ccccc1`: the pIC50 with Plasmodium berghei [1] was 5.60. The Activity in the assay on Plasmodium berghei [2] came to 84.33%.

In the assay with Plasmodium berghei [1], `O=C1CNC(=O)[C@H](Cc2ccccc2)N1` showed a pIC50 of 5.37. Also, the Activity with Plasmodium berghei [2] is recorded as 70.37%.

In the assay on Plasmodium berghei [1], `CC(C)(C)OC(=O)N[C@@H](CCCNC(=O)OCc1ccccc1)C(=O)N[C@@H](Cc1ccccc1)C(=O)OC(C)(C)C` had a pIC50 below 3.70. Further, the Activity in the assay on Plasmodium berghei [2] stood at 35.29%.

In turn, `COC(=O)[C@H](Cc1ccccc1)NC(=O)[C@H](CCCNC(=O)OCc1ccccc1)NC(=O)OC(C)(C)C` gave a pIC50 in the assay with Plasmodium berghei [1] below 3.70. In addition, in the assay with Plasmodium berghei [2], the Activity worked out at 40%.

For the molecule `CC(C)[C@H](NC(=O)[C@H](CCCNC(=O)OCc1ccccc1)NC(=O)OC(C)(C)C)C(=O)OC(C)(C)C`, in the assay on Plasmodium berghei [1], the pIC50 was 4.47. Besides, the Activity in the assay with Plasmodium berghei [2] worked out at 55.73%.

For `COC(=O)[C@@H](NC(=O)[C@@H](CCCNC(=O)OCc1ccccc1)NC(=O)OC(C)(C)C)C(C)C`, the pIC50 in the assay on Plasmodium berghei [1] was 5.52. Further, the Activity with Plasmodium berghei [2] is on record as 57.2%.

Molecule `CC(C)[C@H](NC(=O)[C@@H](CCCNC(=O)OCc1ccccc1)NC(=O)OC(C)(C)C)C(=O)OC(C)(C)C` gave a pIC50 in the assay on Plasmodium berghei [1] of 5.56. In addition, in the assay on Plasmodium berghei [2], the Activity is recorded as 72.64%.

On to `O=C(NCCC[C@@H]1NC(=O)[C@H](Cc2ccccc2)NC1=O)OCc1ccccc1`, for which, in the assay with Plasmodium berghei [1], the pIC50 was 3.91. For the same molecule, the Activity in the assay on Plasmodium berghei [2] amounted to 72.93%.

As for `CC(C)[C@@H]1NC(=O)[C@H](CCCNC(=O)OCc2ccccc2)NC1=O`, the pIC50 with Plasmodium berghei [1] was 4.18. Also, the Activity in the assay on Plasmodium berghei [2] is on record as 69.23%.

For `CC(C)[C@@H]1NC(=O)[C@@H](CCCNC(=O)OCc2ccccc2)NC1=O`, the pIC50 in the assay with Plasmodium berghei [1] is 5.51. The Activity in the assay with Plasmodium berghei [2] was 70.08%.

With `CC(C)[C@@H]1NC(=O)[C@H](CCCCNC(=O)OCc2ccccc2)NC1=O`, the negative-log IC50 (pIC50) in the assay with Plasmodium berghei [1] is 5.51. For the same molecule, in the assay with Plasmodium berghei [2], the Activity stood at 79.2%.

Molecule `CN1CC(=O)N[C@@H](Cc2ccccc2)C1=O` had a pIC50 with Plasmodium berghei [1] of 5.65. The Activity in the assay with Plasmodium berghei [2] was found to be 83.76%.

`CC(C)[C@@H]1NC(=O)[C@H](C(C)C)NC1=O` had a pIC50 with Plasmodium berghei [1] of 5.61. Further, in the assay on Plasmodium berghei [2], the Activity was determined as 87.18%.

Consider `CC(C)[C@@H]1NC(=O)CNC1=O`, for which the pIC50 in the assay on Plasmodium berghei [1] was 5.49. Besides, the Activity in the assay with Plasmodium berghei [2] was found to be 88.03%.

In turn, `CC(C)[C@@H]1NC(=O)[C@H](Cc2ccccc2)NC1=O` showed a negative logarithm of the IC50 (pIC50) with Plasmodium berghei [1] of 5.41. For the same molecule, the Activity in the assay with Plasmodium berghei [2] was 61.07%.

In the assay with Plasmodium berghei [1], `CC(C)(C)OC(=O)NCC(=O)N[C@@H](Cc1ccccc1)C(=O)OC(C)(C)C` (Boc-Gly-Phe-OtBu) gave a pIC50 of 3.79. Moreover, in the assay with Plasmodium berghei [2], the Activity amounted to 54.26%.

The molecule `CC(C)[C@H](NC(=O)CNC(=O)OC(C)(C)C)C(=O)OC(C)(C)C` (Boc-Gly-Val-OtBu) gave a pIC50 with Plasmodium berghei [1] of 5.50. Besides, the Activity with Plasmodium berghei [2] is on record as 59.55%.

In the assay with Plasmodium berghei [1], `CC(C)(C)OC(=O)N[C@@H](Cc1ccccc1)C(=O)N[C@@H](Cc1ccccc1)C(=O)OC(C)(C)C` (Boc-Phe-Phe-OtBu) had a pIC50 of 3.95. Also, the Activity in the assay on Plasmodium berghei [2] worked out at 55.73%.

Regarding `CC(C)[C@H](NC(=O)[C@H](Cc1ccccc1)NC(=O)OC(C)(C)C)C(=O)OC(C)(C)C` (Boc-Phe-Val-OtBu), the pIC50 with Plasmodium berghei [1] was 5.49. In the assay with Plasmodium berghei [2], the Activity was 77.94%.

In turn, `COC(=O)CN(C)C(=O)[C@H](Cc1ccccc1)NC(=O)OC(C)(C)C` (Boc-Phe-[Sar]-OMe) gave a negative logarithm of the IC50 (pIC50) with Plasmodium berghei [1] of 5.44. In addition, in the assay on Plasmodium berghei [2], the Activity turned out to be 79.41%.

`CN(CC(=O)OC(C)(C)C)C(=O)[C@H](Cc1ccccc1)NC(=O)OC(C)(C)C` (Boc-Phe-[Sar]-OtBu) showed a pIC50 with Plasmodium berghei [1] of 5.47. Also, in the assay on Plasmodium berghei [2], the Activity was found to be 79.41%.

For `CC(C)[C@H](NC(=O)OC(C)(C)C)C(=O)N[C@@H](Cc1ccccc1)C(=O)OC(C)(C)C` (Boc-Val-Phe-OtBu), the pIC50 with Plasmodium berghei [1] was 5.15. In the assay with Plasmodium berghei [2], the Activity worked out at 73.08%.

As for `CC(C)[C@H](NC(=O)OC(C)(C)C)C(=O)N[C@H](C(=O)OC(C)(C)C)C(C)C` (Boc-Val-Val-OtBu), the negative logarithm of the IC50 (pIC50) with Plasmodium berghei [1] was 5.55. In addition, in the assay with Plasmodium berghei [2], the Activity is listed as 77.64%.

On to `NCCCC(NC(=O)[C@H](Cc1ccccc1)NC(=O)C(CCCN)NC(=O)[C@@H](N)Cc1ccccc1)C(=O)O` (stereo not given in full) (H-F[ξOrn]F[ξOrn]-OH), for which the pIC50 with Plasmodium berghei [3] was 5.60.

As for `NCCCC[C@H](N)C(=O)N[C@@H](Cc1ccccc1)C(=O)N[C@@H](Cc1ccccc1)C(=O)NC(CCCN)C(=O)O` (stereo not given in full) (H-KFF[ξOrn]-OH), the pIC50 with Plasmodium berghei [3] was 5.60.

`CCN(CC)CCCC(C)Nc1ccnc2cc(Cl)ccc12` (stereo not given) [CHLOROQUINE] had a pIC50 with Plasmodium berghei [1] of 7.22. Besides, the Activity in the assay with Plasmodium berghei [2] worked out at 100%.
